Data set [1] deals with T1, NPC1-like intracellular cholesterol transporter 1 (Homo sapiens) (UniProt Q9UHC9).
T1 sequence (whole entry): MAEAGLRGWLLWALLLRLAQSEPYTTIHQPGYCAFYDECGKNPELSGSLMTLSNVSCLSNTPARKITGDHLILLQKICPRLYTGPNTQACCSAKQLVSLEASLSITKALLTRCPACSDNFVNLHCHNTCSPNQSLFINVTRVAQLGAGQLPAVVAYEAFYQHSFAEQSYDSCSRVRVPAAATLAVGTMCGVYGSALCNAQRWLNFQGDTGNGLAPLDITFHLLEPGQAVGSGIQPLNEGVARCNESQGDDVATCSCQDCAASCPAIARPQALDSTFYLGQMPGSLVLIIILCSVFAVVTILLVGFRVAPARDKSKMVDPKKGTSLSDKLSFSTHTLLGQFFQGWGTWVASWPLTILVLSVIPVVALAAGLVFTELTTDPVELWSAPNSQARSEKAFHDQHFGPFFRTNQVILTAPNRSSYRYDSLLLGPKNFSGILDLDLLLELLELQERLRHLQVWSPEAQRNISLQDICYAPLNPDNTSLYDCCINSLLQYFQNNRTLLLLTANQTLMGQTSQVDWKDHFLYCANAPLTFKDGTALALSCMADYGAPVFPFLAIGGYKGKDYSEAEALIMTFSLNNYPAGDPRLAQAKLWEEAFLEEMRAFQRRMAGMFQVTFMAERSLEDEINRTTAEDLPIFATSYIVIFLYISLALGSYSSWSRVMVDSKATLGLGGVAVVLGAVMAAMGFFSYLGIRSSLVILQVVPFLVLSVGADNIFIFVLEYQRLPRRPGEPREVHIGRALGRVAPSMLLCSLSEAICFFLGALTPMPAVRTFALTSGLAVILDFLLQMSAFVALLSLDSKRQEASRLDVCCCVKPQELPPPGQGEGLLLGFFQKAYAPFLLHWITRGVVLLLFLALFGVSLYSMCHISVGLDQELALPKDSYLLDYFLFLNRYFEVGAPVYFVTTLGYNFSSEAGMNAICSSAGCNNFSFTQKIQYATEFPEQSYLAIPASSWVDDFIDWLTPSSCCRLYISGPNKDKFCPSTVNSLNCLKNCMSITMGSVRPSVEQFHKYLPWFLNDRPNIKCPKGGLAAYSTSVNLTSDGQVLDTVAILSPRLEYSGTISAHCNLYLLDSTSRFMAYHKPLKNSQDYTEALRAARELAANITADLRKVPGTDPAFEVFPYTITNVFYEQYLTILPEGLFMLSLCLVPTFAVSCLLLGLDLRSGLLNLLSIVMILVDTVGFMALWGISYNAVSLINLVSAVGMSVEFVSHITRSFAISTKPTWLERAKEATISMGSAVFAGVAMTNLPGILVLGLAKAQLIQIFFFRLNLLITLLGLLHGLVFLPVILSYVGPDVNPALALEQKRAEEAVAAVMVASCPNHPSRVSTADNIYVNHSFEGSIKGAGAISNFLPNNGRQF
Kind of data set: Binding affinity to human EGFP-tagged NTD-deleted NPC1L1 L1072T/L1168I mutant expressed in HEK293 cells assessed as localization to plasma membrane after 24 hrs by fluorescence microscopic analysis. The class given is cell-based. In outline: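 Stable HEK293 lines expressing NTD-deleted NPC1L1 L1072T/L1168I-EGFP were grown 24 h on poly-D-lysine-coated glass-bottomed wells and treated with compound (0.1% final DMSO). Cells were fixed in 3.7% formaldehyde-PBS with Hoechst-33342 nuclear counterstain. NPC1L1-GFP localization was examined by fluorescence imaging.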

Data set [2] concerns the target T1, NPC1-like intracellular cholesterol transporter 1 (Homo sapiens). The experiment in a line: Binding affinity to human GFP-tagged NPC1L1 L1072T/L1168I mutant expressed in HEK293 cells assessed as localization to plasma membrane at 10 uM after 24 hrs by fluorescence microscopic analysis. The class given is cell-based. In outline:
(§1)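 HEK293 cells stably expressing EGFP-tagged NPC1L1 L1072T/L1168I were plated on poly-D-lysine-coated glass-bottomed wells (20 µg/mL in PBS) and grown 24 h. They were then exposed to compound at 10 or 30 µM (0.1% final DMSO) and fixed in 3.7% formaldehyde-PBS. Read-out was % of EGFP signal localized to the plasma membrane.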

Data set [3] deals with Liver X receptor (Homo sapiens) (UniProt Q13133+P55055). The experiment in a line: Activation of LXR (unknown origin) expressed in HEK293 cells at 30 uM after 16 hrs by luciferase reporter gene assay. The class given is cell-based. In general terms: Reporter assays use an easily measured gene product as a stand-in for the process of interest.
For data set [4], the target named is T1, NPC1-like intracellular cholesterol transporter 1 (Homo sapiens). Kind of data set: Binding affinity to human GFP-tagged NPC1L1 L1072T/L1168I mutant expressed in HEK293 cells assessed as localization to plasma membrane at 30 uM after 24 hrs by fluorescence microscopic analysis. Type of data set: cell-based. In outline:
as §1

Data set [5] has the same target. The experiment in a line: Binding affinity to human EGFP-tagged full-length NPC1L1 L1072T/L1168I mutant expressed in HEK293 cells assessed as protein stabilization after 24 hrs by fluorescence assay. The class given is cell-based. Put shortly:
(§2)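 Steady-state levels of full-length or NTD-deleted NPC1L1 L1072T/L1168I-GFP were measured in stably expressing HEK293 cells treated with compound at 1–30 µM or vehicle. GFP fluorescence in cell lysates was normalized to total protein by bicinchoninic acid assay. Values are expressed as % of vehicle-treated cells.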

Data set [6] shares this target. Kind of data set: Binding affinity to human EGFP-tagged NTD-deleted NPC1L1 L1072T/L1168I mutant expressed in HEK293 cells assessed as protein stabilization after 24 hrs by fluorescence assay. Type of data set: cell-based. Put shortly:
as §2

The species entered for the next data set is Homo sapiens. Kind of data set: Selectivity for human GFP-tagged NPC1L1 L1072T/L1168I mutant over LXR (unknown origin).
A further data set has as its system HEK293. The experiment in a line: Cytotoxicity against HEK293 cells transfected with human GFP-tagged NPC1L1 L1072T/L1168I mutant at 30 uM. Type of data set: cell-based. The settings on record: hek293, 30 µM.

Calls of active or inactive are those of the source. The calls are words filed in the database; no cut-off is given here.

With `CCCCn1c(=O)c2c(c3cc(C(=O)N(CC)C4CC4)ccc31)CCCCC2`, the outcome in data set [1], in data set [5] and in data set [6] was Active. For the same molecule, the figures for the Activity in data set [2] and in data set [4] were 8% and 45%, respectively. Besides, the outcome in data set [3] was inactive. Further, the Selectivity ratio in the data set filed under Homo sapiens stood at 2.

Turning to `CCN(C(=O)c1ccc2c(c1)c1c(c(=O)n2C(C)C)CCCCC1)C1CC1`, the Activity in data set [2] was 0%; with HEK293 it was “Toxic”.
